Screens as filed in PubChem BioAssay.
CSC inhib = cancer stem cell viability inhibitors, primary screen, luminescence; cancer stem cell-like cells viability; inhibition, % at 7.5 µM; 300,000 tested, 1.1% active; in the data active = inhibition above about 75%; inconclusive = no clear call, values can overlap the other calls; tested in HMLE shEcad cells
T cruzi inh = inhibitors of intracellular T. cruzi growth, primary screen, luminescence, NIH3T3 host cells | 300,000 tested, 1.4% active | inhibition, % (no concentration beside the values) | T. cruzi beta-gal in NIH3T3, 90 h;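 active = mean inhibition across valid replicates above about 55%, limit read from the data; inconclusive = mean below that limit but half or more replicates reach it; inactive = mean below it, under half of replicates reach it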;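 also: signal also drops with host cell toxicity which is not excluded here; 0% = plate median of DMSO wells and 100% = zero luminescence signal; higher percent means less beta-gal luminescence so fewer parasites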
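System: mouse NIH/3T3 fibroblasts infected with β-gal-expressing T. cruzi Tulahuen C4 / Input: NIH/3T3 cells, 5,000 per well / Buffer or medium: Low-serum DMEM with 2% FBS / Probe or stimulus: 5000 reporter trypomastigotes per well / Schedule: ≥90 h infection period, 3 h prior cell attachment / Measured by: GalScreen luminescence, 60 min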
Mdm2 MdmX PPI = inhibitors of human Mdm2-MdmX association, primary screen, cell-based, luminescence, split luciferase, SaOS-2, uHTS; inhibition, % at 8 µM; 330,000 tested, 3% active; Protein Mdm4 (Homo sapiens) + E3 ubiquitin-protein ligase Mdm2 (Homo sapiens), …; SaOS-2 split-luciferase Mdm2/MdmX complementation;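 active = inhibition of at least 50% at 8 µM in the primary screen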
Target sequence (O15151 whole entry, looked up): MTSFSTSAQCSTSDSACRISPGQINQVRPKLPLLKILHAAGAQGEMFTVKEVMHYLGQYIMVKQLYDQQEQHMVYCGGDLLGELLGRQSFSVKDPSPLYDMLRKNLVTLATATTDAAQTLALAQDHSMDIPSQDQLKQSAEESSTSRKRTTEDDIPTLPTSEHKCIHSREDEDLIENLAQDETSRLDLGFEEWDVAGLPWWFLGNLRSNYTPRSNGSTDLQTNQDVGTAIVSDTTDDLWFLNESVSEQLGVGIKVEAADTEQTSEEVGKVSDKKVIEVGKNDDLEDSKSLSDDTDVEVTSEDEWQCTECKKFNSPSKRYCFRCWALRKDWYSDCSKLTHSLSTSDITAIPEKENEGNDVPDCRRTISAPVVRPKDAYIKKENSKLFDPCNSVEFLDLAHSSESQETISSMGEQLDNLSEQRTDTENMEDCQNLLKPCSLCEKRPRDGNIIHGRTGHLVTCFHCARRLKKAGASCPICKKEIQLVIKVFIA
Target sequence (Q00987 whole entry, looked up): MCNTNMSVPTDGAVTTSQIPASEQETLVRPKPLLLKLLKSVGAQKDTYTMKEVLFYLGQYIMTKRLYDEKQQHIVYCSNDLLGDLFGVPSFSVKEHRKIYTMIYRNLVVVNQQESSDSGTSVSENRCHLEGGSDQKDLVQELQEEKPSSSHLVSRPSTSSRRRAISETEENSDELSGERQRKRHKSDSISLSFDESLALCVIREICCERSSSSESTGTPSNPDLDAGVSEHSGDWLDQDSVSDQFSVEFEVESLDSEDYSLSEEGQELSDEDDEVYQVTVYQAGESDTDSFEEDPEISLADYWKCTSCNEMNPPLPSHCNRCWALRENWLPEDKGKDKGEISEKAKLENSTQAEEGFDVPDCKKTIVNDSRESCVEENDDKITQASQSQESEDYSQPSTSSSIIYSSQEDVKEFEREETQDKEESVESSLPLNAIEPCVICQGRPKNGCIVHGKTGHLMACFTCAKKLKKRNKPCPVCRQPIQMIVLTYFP
Calb FLC = C. albicans growth inhibition with fluconazole, primary screen, CaCi-2 strain, Alamar Blue fluorescence. growth inhibition, % (test concentration not listed). 300,000 tested, 0.57% active. C. albicans CaCi-2 (fluconazole-resistant clinical isolate) + fluconazole, 48 h;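 active = growth inhibition above about 58% in most replicates, limit read from the data, passing the limit was not always enough; inconclusive = exactly half the replicates above a set limit; inactive = most replicates below a set limit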;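 also: all wells also contain fluconazole at 8 µg/ml as a sub-toxic cotreatment; 0% = median of DMSO wells and 100% = median of geldanamycin control wells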
Beta apoptosis = inhibitors of cytokine-induced beta cell apoptosis, primary screen, luminescence. INS-1E cytokine-induced death, ATP luminescence, 48 h; percent of positive-control rescue, neutral wells zero. protection from apoptosis, % (test concentration not listed). 300,000 tested, 0.8% active. AID 435005, 2010;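 active = Every replicate reaches about 75%, or at least half do and their mean reaches it too, limit read from the data; inconclusive = At least half of replicates reach the limit but their mean does not; inactive = Under half of replicates reach the limit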;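 also: 0% = cytokine-treated negative control wells and 100% = positive control rescue; higher means more ATP so stronger rescue from cytokine killing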
NALP3 yeast inh = NALP3 inflammasome inhibitors in reconstituted yeast, primary screen, luminescence, uHTS. 330,000 tested, 0.39% active. AID 2825, 2010. Yeast reconstituted NLRP3/ASC/caspase-1, beta-gal luminescence, 24 h. inhibition, % at 10 µM;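 active = inhibition of 50% or more; inactive = inhibition below 50%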;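 also: plate controls were induced DMSO wells for no effect and uninduced yeast grown without galactose for full effect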
Mdm2-MdmX conf = Mdm2-MdmX complex disruptors, retested hits, confirmation, luminescence, single concentration; shares compounds with Mdm2 MdmX PPI; inhibition, % at 8 µM; 10,000 tested, 55% active; Mdm2-MdmX binding, luminescent assay; in the data active = inhibition above about 40%
FLuc counter = full-length luciferase signal inhibition, confirmation, counter-screen for Mdm2/MdmX interaction inhibitor project, cell-based, single concentration, SaOS-2; SaOS-2 full-length luciferase counterscreen, luminescence; shares compounds with Mdm2 MdmX PPI; 6,200 tested, 77% active; inhibition, % at 8 µM;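 active = mean inhibition at 8 µM reaching about 37%, which flags the compound as non-specific, limit read from the data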;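 also: p53-null SaOS-2 cells with luciferase driven by a doxycycline-inducible promoter; compound on cells about two nights before reading with doxycycline added after day one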
Numbers without * were called inactive; ? = inconclusive; . = no result given. Rows were chosen to be rich in hits. Some 5.3% of all compounds tested hit in one or more screens of this group.

SMILES	CSC inhib	T cruzi inh	Mdm2 MdmX PPI	Calb FLC	Beta apoptosis	NALP3 yeast inh	Mdm2-MdmX conf	FLuc counter
O=C(c1ccc(N2C(=O)CCC2=O)cc1)N1CCOCC1	-18	-2	-12	5	-7	6	.	.
CCc1nc(N)c(C#N)c(-c2ccco2)c1C	10	13	22	11	-2	23	.	.
CCOC(=O)c1c(C)oc2c(F)c(F)c(F)c(F)c2c1=O	90*	-17	101*	36	.	4	36	.
Cc1[nH]c(=S)sc1Cc1ccc(Cl)c(Cl)c1	7	-4	1	-4	-8	-26	.	.
COc1ccc(C(=O)NNC2=NC(C)(C)Cc3cc(C)c(C)cc32)cc1	-10	7	23	6	3	13	.	.
CS(=O)(=O)c1ncc(Cl)c(C(=O)Nc2ccc(N3CCOCC3)cc2)n1	?	42	88*	-6	-6	-5	53*	41*
CC(=O)c1c(C)[nH]c(C(=O)OCc2csc(CC(=O)Nc3ccccc3C)n2)c1C	5	.	51*	.	-5	3	18	.
CCN(CC)CCOc1ccc2c(c1)C(=NO)c1cc(OCCN(CC)CC)ccc1-2	69	49	96*	4	?	-1	91*	44*
Cc1ccc(NC(=O)COc2ccccc2CNC(C)(C)CC(C)(C)C)cc1	12	61*	90*	-26	34	17	53*	59*
COc1ccc(Nc2nc(C(C)(C)C)nc3c2nnn3Cc2ccccc2Cl)cc1OC	17	43	45	-1	3	-3	.	.
COC(=O)c1ccccc1NC(=O)NN1CCN(C)CC1	-6	-7	9	1	-1	9	.	.
Cc1ccc2c(CN3CCN(CCO)CC3)cc(=O)oc2c1	-13	44	-14	-3	-1	9	.	.
Cc1ccc(S(=O)(=O)N(CC(=O)Nc2ccc(Cl)cc2)C(=O)N2CCN(C)CC2)cc1	.	-7	-6	-11	.	7	.	.
C=CC[C@@H](CC(=O)N(CCO)Cc1ccccc1)C(=O)N[C@H](C)COC(=O)[C@@H](CC=C)Cc1ccc(F)cc1	.	.	20	.	2	1	.	.
COc1ccc(OC)c(-n2c(Cn3c(-c4ccccn4)nc4ccccc43)n[nH]c2=S)c1	-3	-5	-2	14	-12	11	.	.
Cc1ccc2cc(CN(c3ccccc3)S(=O)(=O)c3ccccc3)c(=O)[nH]c2c1	-6	4	2	2	0	6	.	.
COc1ccc(C)cc1Nc1n[n+](-c2ccccc2)c(-c2c(Cl)cccc2Cl)s1	74	44	95*	5	99*	9	89*	55*
COc1cccc(/C=N/NC(=O)Cn2cnc3c2c(=O)n(C)c(=O)n3C)c1	-1	-5	5	2	-2	20	.	.
COc1ccc(-c2n[nH]c(C(F)(F)F)c2-c2cc3ccccc3o2)c(O)c1	102*	-20	81*	17	22	12	43*	47*
CC1CCN(C(=O)c2ccc(NC3=C(Cl)C(=O)N(Cc4ccccc4)C3=O)cc2)CC1	.	.	58*	.	.	30	38	.
Cc1nc2nc(Cc3ccccc3)[nH]n2c(=O)c1Cl	-7	.	12	-5	-8	14	.	.
CCCCc1ccc(N/C(N)=N/c2nc(C)cc(C)n2)cc1	44	75*	66*	-5	124*	31	33	.
Cc1c(C(=O)NNC(=O)c2csc(N3CCOCC3)n2)cccc1[N+](=O)[O-]	-5	.	5	.	6	16	.	.
COc1ccc2nc(NC(=O)C3CCN(S(=O)(=O)c4cccs4)CC3)sc2c1	23	32	52*	23	3	12	15	.
CCOc1cccc(CN2CCCC(C(=O)c3cccc(C(F)(F)F)c3)C2)c1O (centres undefined)	9	24	4	-9	2	20	.	.
SMILES	CSC inhib	T cruzi inh	Mdm2 MdmX PPI	Calb FLC	Beta apoptosis	NALP3 yeast inh	Mdm2-MdmX conf	FLuc counter
COc1ccc(NC(=O)N(C)C[C@H]2Oc3c(NC(=O)Nc4ccc(C(F)(F)F)cc4)cccc3C(=O)N([C@H](C)CO)C[C@@H]2C)cc1	.	.	60*	.	0	8	43*	69*
O=C(NC1CCCC1)c1cc2nc(-c3ccccc3)cc(-c3ccccc3)n2n1	23	12	55*	4	22	21	15	.
O=C(CCCN1C(=O)/C(=C\c2ccccc2)SC1=S)Nc1cccc(C(=O)O)c1	.	4	1	-5	-4	5	.	.
Cc1ccc2c(Cl)c(C(=O)NCCc3ccccc3)sc2c1	19	0	-250	21	-4	8	.	.
Cc1ccc2nc(NC(=O)C3CCN(S(=O)(=O)c4cccc5nsnc45)CC3)sc2c1	22	?	55*	-1	-3	4	18	.
CCOc1cc(C)nc(NCc2ccccc2)n1	22	2	-15	-23	1	-7	.	.
Cc1sc2nc(C3CC3)nc(SCC(=O)N3c4ccccc4CC3C)c2c1C (centres undefined)	58	30	85*	23	9	6	90*	53*
Cc1ccc(Nc2nnc(SC/C(O)=C(\C#N)c3nc4ccccc4[nH]3)s2)c(C)c1	1	4	25	-2	-6	23	.	.
O=C1c2ccccc2NC(c2ccc(-c3ccc(Br)cc3)o2)N1O (centres undefined)	103*	21	73*	102*	9	9	56*	31
O=C(Nc1ccc(OC(F)(F)F)cc1)Nc1cccc([N+](=O)[O-])c1	.	47	95*	-14	102*	43	90*	36
Cc1cccc(Cn2cc(/C=C/[N+](=O)[O-])c3ccccc32)c1	109*	39	58*	-5	-1	6	15	.
CC(=O)NC1=C(Nc2ccc(N(C)C)cc2)C(=O)c2ccccc2C1=O	45	16	70*	-1	0	31	45*	115*
COc1ccc(-c2cnc(N)nc2-c2ccc(OC)cc2O)cc1	18	23	58*	8	-16	35	18	.
